Data reported in ChEMBL document CHEMBL1148371, “Sulfonyl-containing aldophosphamide analogues as novel anticancer prodrugs targeted against cyclophosphamide-resistant tumor cell lines” (J Med Chem, 2004).

Key:
[1] = Half life period in human plasma using phosphate buffer (0.08 M); assay type: ADME, cell-free
[2] = Half life period in phosphate buffer (0.08 M); assay type: ADME
How it was run: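 Prodrug was incubated in 0.08 M phosphate buffer pH 7.4 at 37 °C with shaking, mostly at 3–9 mM (0.8 or 0.3 mM for some). Incubation was stopped with 2.0 M acetate pH 5.0 plus EtOH. Parent compound was quantified by silica TLC (UV 254 nm or NBP stain) and densitometry against a zero-time control. kobs came from the ln(% remaining) versus time slope; t1/2 = 0.693/kobs.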

P388/CPA [3] = experiment: In vivo antitumor activity against P388/CPA leukemia (resistant) in mice measured by increase in life span after 200 mg/kg compound administration; assay type: functional; details: Mus musculus
How it was run: (§1)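 CD2F1 mice (24–26 g) were implanted ip with 10^6 P388/0 or P388/CPA leukemia cells on day 0. A single ip dose (100, 200 or 400 mg/kg) in saline or saline–Tween 80 was given on day 1; vehicle controls were included. Five mice were used per dose. Survival was followed for 33 days against untreated controls and reported as % increase in life span and number of long-term survivors.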

P388/CPA [4] = experiment: In vivo antitumor activity against P388/CPA leukemia (resistant) in mice measured by increase in life span after 400 mg/kg compound administration; assay type: functional; details: Mus musculus; how it was run: as §1
P388/CPA [5] = experiment: In vivo antitumor activity against P388/CPA leukemia in mice (resistant) measured by increase in life span after 100 mg/kg compound administration; assay type: functional; details: Mus musculus; how it was run: as §1
P388 [6] = experiment: In vivo antitumor activity against P388/0 (wild) leukemia in mice measured by increase in life span after 100 mg/kg compound administration; assay type: functional; details: Mus musculus; how it was run: as §1
P388 [7] = experiment: In vivo antitumor activity against P388/0 (wild) leukemia in mice measured by increase in life span after 200 mg/kg compound administration; assay type: functional; details: Mus musculus; how it was run: as §1
P388 [8] = experiment: In vivo antitumor activity against P388/0 (wild) leukemia in mice measured by increase in life span after 400 mg/kg compound administration; assay type: functional; details: Mus musculus; how it was run: as §1
V79 = experiment: In vitro cytotoxicity against V-79 chinese hamster lung fibroblasts (3 hr drug exposure time) by clonogenic assay; assay type: functional, cell-based; details: Cricetulus griseus, V79, 3 h
How it was run: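 Subcloned V-79 cells in MEM with 10% heat-inactivated FBS were used. 500 log-phase cells per dish were seeded and left 12–15 h. Cells were exposed to drug or solvent for 3 h at 37 °C, rinsed with HBSS, and grown 5–6 days. Colonies were fixed with EtOH, stained with crystal violet and counted against solvent control. IC50 (50% loss of clonogenic survival) came from the semilog concentration–survival plot; three experiments.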

[9] = Half life period in phosphate buffer (0.2 M); assay type: ADME
[10] = In vivo antitumor activity against P388/0 (wild) leukemia in mice measured by increase in life span after 200 mg/kg compound administration; Toxic; assay type: toxicity, organism-based; parameters: dose 200 mg/kg; details: mouse; how it was run: as §1
P388 [11] = experiment: Number of long-term (33-day) survival P388/0 (wild) leukemia mice (5) after 400 mg/kg compound administration; assay type: functional, Mus musculus; how it was run: as §1
[12] = In vivo antitumor activity against P388/0 (wild) leukemia in mice measured by increase in life span after 400 mg/kg compound administration; Toxic; assay type: toxicity, organism-based; parameters: dose 400 mg/kg; details: mouse; how it was run: as §1
[13] = In vivo antitumor activity against P388/CPA leukemia (resistant) in mice measured by increase in life span after 400 mg/kg compound administration; Toxic; assay type: toxicity, organism-based; parameters: dose 400 mg/kg; details: mouse; how it was run: as §1

| Structure (SMILES) | half-life [1] | half-life [2] | ILS at 200 mg/kg (P388/CPA [3]) | ILS at 400 mg/kg (P388/CPA [4]) | ILS at 100 mg/kg (P388/CPA [5]) | ILS at 100 mg/kg (P388 [6]) | ILS at 200 mg/kg (P388 [7]) | ILS at 400 mg/kg (P388 [8]) | IC50 (V79) | half-life [9] | ILS [10] | Number (P388 [11]) | ILS [12] | ILS [13] |
| --- | --- | --- | --- | --- | --- | --- | --- | --- | --- | --- | --- | --- | --- | --- |
| CS(=O)(=O)CC(OP(=O)(N(CCCl)CCCl)N(CCCl)CCCl)c1ccccc1 (stereo not given) | 1 h | 1.8 h | 20% | 60% | 4% | 10% | 20% | 20% | 15.2 µM | – | – | – | – | – |
| Cc1ccc(S(=O)(=O)CCOP(N)(=O)N(CCCl)CCCl)cc1 (stereo not given) | 4.8 h | 12.8 h | 28% | 44% | 28% | 20% | 50% | 90% | 11.5 µM | – | – | – | – | – |
| CSCCOc1ccc([N+](=O)[O-])c([N+](=O)[O-])c1 | – | – | – | – | – | – | – | – | 69.1 µM | – | – | – | – | – |
| O=[N+]([O-])c1ccc(SCCO)cc1 | – | – | – | – | – | – | – | – | 69.1 µM | – | – | – | – | – |
| CSCC(OP(=O)(N(CCCl)CCCl)N(CCCl)CCCl)c1ccccc1 (stereo not given) | – | – | – | – | – | – | – | – | 69.1 µM | – | – | – | – | – |
| CS(=O)(=O)CCOP(=O)(N(CCCl)CCCl)N(CCCl)CCCl | 1.6 h | 7.2 h | 28% | 60% | 12% | 10% | 10% | 30% | 24.1 µM | – | – | – | – | – |
| O=P(O)(NCCCl)NCCCl [PALIFOSFAMIDE] | – | – | – | – | – | 92% | – | – | 60.9 µM | 1 h | Toxic | – | – | – |
| CS(=O)(=O)CCOc1ccc([N+](=O)[O-])c([N+](=O)[O-])c1 | – | – | – | – | – | – | – | – | 69.1 µM | – | – | – | – | – |
| Cc1ccc(S(=O)(=O)CCOP(=O)(NCCCl)NCCCl)cc1 | 4.4 h | 12.1 h | 12% | 36% | 4% | 23% | 14% | 23% | 9.5 µM | – | – | – | – | – |
| CSCCO | – | – | – | – | – | – | – | – | 69.1 µM | – | – | – | – | – |
| CS(=O)(=O)CCOP(=O)(NCCCl)NCCCl | 2.2 h | 6.4 h | 84% | 108% | 20% | 33% | 52% | 100% | 68 µM | – | – | 1 | – | – |
| CSCCOP(=O)(N(CCCl)CCCl)N(CCCl)CCCl | – | – | – | – | – | – | – | – | 69.1 µM | – | – | – | – | – |
| Cc1ccc(SCCOP(N)(=O)N(CCCl)CCCl)cc1 (stereo not given) | – | – | – | – | – | – | – | – | 69.1 µM | – | – | – | – | – |
| O=[N+]([O-])c1ccc(S(=O)(=O)CCOP(=O)(N(CCCl)CCCl)N(CCCl)CCCl)cc1 | 0.37 h | 0.69 h | 68% | – | 84% | 100% | 120% | – | 1.8 µM | – | – | – | Toxic | Toxic |
| Cc1ccc(SCCO)cc1 | – | – | – | – | – | – | – | – | 69.1 µM | – | – | – | – | – |
| O=[N+]([O-])c1ccc(S(=O)(=O)CCOP(=O)(NCCCl)NCCCl)cc1 | < 0.01 h | 0.08 h | 92% | – | 60% | 71% | 138% | – | 2.1 µM | – | – | – | Toxic | Toxic |
| O=P(NCCCl)(NCCCl)OCCS(=O)(=O)c1ccccc1 | 2.6 h | 6.4 h | 28% | 60% | 20% | 33% | 33% | 33% | 13.9 µM | – | – | – | – | – |
